# Measurements as given in ChEMBL document CHEMBL1121850, “Synthesis of peptide analogues of prothrombin precursor sequence 5-9. Substrate specificity of vitamin K dependent carboxylase” (J Med Chem, 1981).
# Numbered stars: 1 amine (or outer) side, 2 acyl side, 3 side chain; on linkers, the order of the positions; unused ones are H or OH. Square brackets hold non-standard residues; d marks the D form. Peptide text beside a SMILES is read from it. * marks the point of attachment. ξ: configuration not given here. Pyrrolidin1yl(2S-Ac) = CC(=O)[C@@H]1CCCN1*; ξF = NC(Cc1ccccc1)C(=O)O; X1 = CO[C@H](CC(C)C)N*; Boc = CC(C)(C)OC(=O)*; CO = O=C([*:1])[*:2]; OtBu = CC(C)(C)O*
# Molecular target: T1, Vitamin K-dependent gamma-carboxylase (Rattus norvegicus) (UniProt O88496)
# T1 sequence (whole entry): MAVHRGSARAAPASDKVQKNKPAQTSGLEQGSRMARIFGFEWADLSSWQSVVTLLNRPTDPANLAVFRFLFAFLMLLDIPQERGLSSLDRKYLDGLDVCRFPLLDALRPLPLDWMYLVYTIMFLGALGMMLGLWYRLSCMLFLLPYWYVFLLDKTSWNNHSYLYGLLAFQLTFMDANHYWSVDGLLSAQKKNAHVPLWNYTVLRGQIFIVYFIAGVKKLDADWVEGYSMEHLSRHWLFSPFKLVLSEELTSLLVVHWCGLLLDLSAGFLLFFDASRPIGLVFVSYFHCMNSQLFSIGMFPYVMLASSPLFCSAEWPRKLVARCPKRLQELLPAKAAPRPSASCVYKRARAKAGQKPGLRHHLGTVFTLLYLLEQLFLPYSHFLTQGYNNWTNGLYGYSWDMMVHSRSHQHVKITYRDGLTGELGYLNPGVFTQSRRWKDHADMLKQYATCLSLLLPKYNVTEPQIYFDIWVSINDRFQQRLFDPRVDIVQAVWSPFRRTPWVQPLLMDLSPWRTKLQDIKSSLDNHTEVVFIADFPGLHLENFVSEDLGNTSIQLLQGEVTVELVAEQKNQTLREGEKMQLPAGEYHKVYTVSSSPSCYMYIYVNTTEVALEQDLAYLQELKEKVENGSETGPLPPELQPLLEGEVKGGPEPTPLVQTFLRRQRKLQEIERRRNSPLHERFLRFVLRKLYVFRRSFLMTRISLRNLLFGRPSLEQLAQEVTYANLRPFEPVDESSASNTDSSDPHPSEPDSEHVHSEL
# Assay: Relative activity for […] rat liver vitamin K dependent carboxylase mediated carboxylation of pentapeptide at 1 mM.
# Format: functional, tissue-based
# How it was run: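 Carboxylase source was Triton-solubilized liver microsomes from vitamin K-deficient rats, pellets KCl-washed. Peptide at 1 mM was incubated with NaH¹⁴CO₃ and vitamin K-H₂ (in ethanol) at 17 °C for 10–20 min. Read-out was ¹⁴CO₂ in TCA-soluble material, with the ethanol-only background subtracted. Activity is given as % of the 1 mM reference pentapeptide on the same preparation; duplicate incubations.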
row,Relative activity,SMILES
1,6%,CC(C)C[C@H](NC(=O)[C@H](CO)NC(=O)[C@H](CCC(=O)O)NC(=O)[C@H](CC(C)C)NC(=O)[C@H](C)NC(=O)[C@H](CCC(=O)O)NC(=O)[C@@H](N)Cc1ccccc1)C(=O)O (H-FEALESL-OH)
2,11%,COC(=O)NC(=O)[C@H](CC(C)C)NC(=O)[C@H](CCC(=O)O)NC(=O)C(CC(=O)O)NC(=O)OC(C)(C)C (stereo partly drawn)
3,25%,COC(=O)[C@H](CCC(=O)O)NC(=O)[C@H](C)NC(=O)[C@H](CCC(=O)O)NC(=O)[C@H](CC(C)C)NC(=O)N1CCC[C@H]1C(C)=O ({Pyrrolidin1yl(2S-Ac)-CO}-LEAE-OMe)
4,< 1%,COC(=O)NC(=O)[C@H](CC(C)C)NC(=O)[C@H](CCCC(=O)O)NC(=O)C(CCCC(=O)O)NC(=O)OC(C)(C)C (stereo partly drawn)
5,19%,COC(=O)[C@H](CCC(=O)O)NC(=O)[C@H](C)NC(=O)[C@H](CCC(=O)O)NC(=O)[C@H](CC(C)C)NC(=O)N1CCC[C@H]1C(=O)OC(C)(C)C ({OtBu-Pro-CO}-LEAE-OMe)
6,< 1%,CC(C)C[C@H](NC(=O)[C@H](CCC(=O)O)NC(=O)[C@H](CC(C)C)NC(=O)[C@H](CCC(=O)O)NC(=O)[C@H](Cc1ccccc1)NC(=O)O)C(=O)O (HELM PEPTIDE1{[O=C(O)[*:2]].F.E.L.E.L}$$$$V2.0)
7,72%,CC(C)C[C@H](NC(=O)[C@H](CCC(=O)O)NC(=O)[C@H](CCC(=O)O)NC(=O)[C@H](C)NC(=O)[C@@H](N)Cc1ccccc1)C(=O)O (H-FAEEL-OH)
8,6%,COC(=O)[C@H](CC(C)C)NC(=O)[C@H](CCC(=O)O)NC(=O)[C@H](CCC(=O)O)NC(=O)CNC(=O)OC(C)(C)C (HELM PEPTIDE1{[CC(C)(C)OC(=O)[*:2]].G.E.E.L.[CO[*:1]]}$$$$V2.0)
9,77%,COC(=O)[C@@H](CC(C)C)NC(=O)[C@H](CCC(=O)O)NC(=O)[C@H](CCC(=O)O)NC(=O)[C@H](CC(C)C)NC(=O)OC(C)(C)C
10,25%,COC(=O)[C@H](CC(C)C)NC(=O)[C@H](CCC(=O)O)NC(=O)[C@H](CCC(=O)O)NC(=O)CNC(=O)[C@H](Cc1ccccc1)NC(=O)OC(C)(C)C (HELM PEPTIDE1{[CC(C)(C)OC(=O)[*:2]].F.G.E.E.L.[CO[*:1]]}$$$$V2.0)
11,< 1%,COC(=O)[C@H](CC(C)C)NC(=O)[C@H](CCC(=O)O)NC(=O)[C@@H](CCC(=O)O)NC(=O)OC(C)(C)C
12,149%,CCC(=O)N[C@@H](Cc1ccccc1)C(=O)N[C@@H](CC(C)C)C(=O)N[C@@H](CCC(=O)O)C(=O)N[C@@H](CCC(=O)O)C(=O)N[C@@H](CC(C)C)C(=O)O (HELM PEPTIDE1{[CCC(=O)[*:2]].F.L.E.E.L}$$$$V2.0)
13,< 1%,COC(=O)[C@H](CC(C)C)NC(=O)[C@@H](CCC(=O)O)NC(=O)[C@@H](CCC(=O)O)NC(=O)OC(C)(C)C
14,77%,CO[C@H](CC(C)C)NC(=O)[C@H](CCC(=O)O)NC(=O)[C@H](CCC(=O)O)NC(=O)[C@H](CC(C)C)NC(=O)OC(C)(C)C
15,11%,COC(=O)NC(=O)[C@H](CC(C)C)NC(=O)[C@H](CC(=O)O)NC(=O)C(CCC(=O)O)NC(=O)OC(C)(C)C (stereo partly drawn)
16,55%,COC(=O)[C@H](CC(C)C)NC(=O)[C@H](CCC(=O)O)NC(=O)[C@H](CCC(=O)O)NC(=O)[C@@H](CC(C)C)NC(=O)OC(C)(C)C
17,< 1%,COC(=O)[C@H](CC(C)C)NC(=O)[C@@H](CCC(=O)O)NC(=O)[C@H](CCC(=O)O)NC(=O)[C@H](CC(C)C)NC(=O)[C@H](Cc1ccccc1)NC(=O)OC(C)(C)C
18,< 1%,CO[C@@H](CC(C)C)NC(=O)[C@@H](CCC(=O)O)NC(=O)OC(C)(C)C
19,46%,COC(=O)[C@H](CCC(=O)O)NC(=O)[C@H](C)NC(=O)[C@H](CCC(=O)O)NC(=O)[C@H](CC(C)C)NC(=O)OC(C)(C)C (HELM PEPTIDE1{[CC(C)(C)OC(=O)[*:2]].L.E.A.E.[CO[*:1]]}$$$$V2.0)

row,Relative activity,SMILES
1,< 1%,CC(C)(C)OC(=O)N[C@H](CCC(=O)O)C(=O)NCc1ccccc1
2,< 1%,COC(=O)[C@H](CC(C)C)NC(=O)[C@H](CCC(=O)O)NC(=O)[C@@H](CCC(=O)O)NC(=O)[C@H](CC(C)C)NC(=O)[C@H](Cc1ccccc1)NC(=O)OC(C)(C)C
3,107%,COC(=O)[C@H](CC(C)C)NC(=O)[C@H](CCC(=O)O)NC(=O)[C@H](CCC(=O)O)NC(=O)OC(C)(C)C
4,< 1%,COC(=O)NC(=O)[C@H](CC(C)C)NC(=O)[C@H](CCC(=O)O)NC(=O)C(CCC(=O)O)NC(=O)OC(C)(C)C (stereo partly drawn)
5,24%,CO[C@H](CC(C)C)NC(=O)[C@H](CCC(=O)O)NC(=O)[C@H](CCC(=O)O)NC(=O)[C@H](CC(C)C)NC(=O)C(Cc1ccccc1)NC(=O)OC(C)(C)C (stereo partly drawn) (Boc-[ξF]LEE-X1)
6,< 1%,COC(=O)NC(=O)[C@H](CC(C)C)NC(=O)[C@H](CC(=O)O)NC(=O)C(CC(=O)O)NC(=O)OC(C)(C)C (stereo partly drawn)
7,4%,CC(C)C[C@H](NC(=O)[C@H](CCC(=O)O)NC(=O)[C@H](CCC(=O)O)NC(=O)CNC(=O)[C@@H](N)Cc1ccccc1)C(=O)O (H-FGEEL-OH)
8,4%,COC(=O)NC(=O)[C@H](CCC(=O)O)NC(=O)[C@H](C)NC(=O)[C@H](CCC(=O)O)NC(=O)OC(C)(C)C
9,8%,CC(C)C[C@H](NC(=O)[C@H](CCC(=O)O)NC(=O)[C@H](CCC(=O)O)NC(=O)[C@@H](N)CC(C)C)C(=O)O (H-LEEL-OH)
10,< 1%,COC(=O)[C@H](CC(C)C)NC(=O)[C@@H](CCC(=O)O)NC(=O)[C@@H](CCC(=O)O)NC(=O)[C@H](CC(C)C)NC(=O)[C@H](Cc1ccccc1)NC(=O)OC(C)(C)C
11,100%,CC(C)C[C@H](NC(=O)[C@H](CCC(=O)O)NC(=O)[C@@H](CCC(=O)O)NC(=O)[C@H](CC(C)C)NC(=O)[C@@H](N)Cc1ccccc1)C(=O)O
12,< 1%,COC(=O)[C@H](CC(C)C)NC(=O)[C@@H](CCC(=O)O)NC(=O)[C@H](CCC(=O)O)NC(=O)OC(C)(C)C
13,19%,COC(=O)[C@H](CC(C)C)NC(=O)[C@H](CCC(=O)O)NC(=O)[C@H](CCC(=O)O)NC(=O)[C@H](C)NC(=O)OC(C)(C)C (HELM PEPTIDE1{[CC(C)(C)OC(=O)[*:2]].A.E.E.L.[CO[*:1]]}$$$$V2.0)
14,27%,CC(C)C[C@H](NC(=O)[C@H](CCC(=O)O)NC(=O)[C@H](CCC(=O)O)NC(=O)[C@H](CC(C)C)NC(=O)[C@H](Cc1ccccc1)NC(=O)c1ccccc1)C(=O)O (HELM PEPTIDE1{[O=C(c1ccccc1)[*:2]].F.L.E.E.L}$$$$V2.0)
15,19%,COC(=O)[C@@H](CC(C)C)NC(=O)[C@H](CCC(=O)O)NC(=O)[C@H](CCC(=O)O)NC(=O)[C@@H](CC(C)C)NC(=O)OC(C)(C)C
16,6%,COC(=O)NC(=O)[C@H](CC(C)C)NC(=O)[C@H](CCC(=O)O)NC(=O)C(CCSC)NC(=O)CC(C)C (stereo partly drawn)
17,5%,CC(C)(C)OC(=O)N[C@H](CCC(=O)O)C(=O)OCc1ccccc1
18,19%,COC(=O)[C@@H](CC(C)C)NC(=O)[C@H](CCC(=O)O)NC(=O)[C@H](CCC(=O)O)NC(=O)OC(C)(C)C

# Test system: not listed separately
# Assay: Michaelis constant was determined
# Format: ADME
row,Km,SMILES
1,4 mM,CC(C)C[C@H](NC(=O)[C@H](CCC(=O)O)NC(=O)[C@@H](CCC(=O)O)NC(=O)[C@H](CC(C)C)NC(=O)[C@@H](N)Cc1ccccc1)C(=O)O
